Measured values published in ChEMBL document CHEMBL1122702, “Radiohalogen-labeled imaging agents. 3. Compounds for measurement of brain blood flow by emission tomography” (J Med Chem, 1984).

What was measured:
Type in all cases: ADME, organism-based
Rattus norvegicus [1] = species on record: Rattus norvegicus; experiment: The distribution of the 131 I-labeled compound at 5 min was evaluated in rat blood as Percent of injected dose per gram in the organ; settings: in vivo
In short: (§1)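 Male Sprague-Dawley rats (200–300 g, free access to food and water), lightly ether-anesthetized and restrained, received a 0.2 mL saline tail-vein bolus of 10–20 μCi 131I-labeled compound. They were decapitated at the stated time, and organs were excised, weighed and gamma-counted. Percent injected dose was determined against a calibrated external standard made by serial dilution of the injectate. n = 1–4 rats.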

Rattus norvegicus [2] = species on record: Rattus norvegicus; experiment: The distribution of the 131 I-labeled compound at 5 min was evaluated in rat kidney as Percent of injected dose in the total organ; settings: in vivo; in short: as §1
Rattus norvegicus [3] = species on record: Rattus norvegicus; experiment: The distribution of the 131 I-labeled compound at 5 min was evaluated in rat heart as Percent of injected dose in the total organ; settings: in vivo; in short: as §1
Rattus norvegicus [4] = species on record: Rattus norvegicus; experiment: Ratio of distribution of the [131I]-labeled compound at 30 min in rat lung over uptake in blood; settings: other tissue, 0.5 h
In short: (§2)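 Male Sprague-Dawley rats (200–300 g, fed ad libitum), ether-anesthetized, got a tail-vein bolus of 0.2 mL saline containing 10–20 μCi 131I compound and were decapitated at the stated time. Organs were weighed and gamma-counted against a serially diluted external standard. Organ/blood ratio was calculated from % dose per gram of organ. Animal numbers per time point were 1–4.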

Rattus norvegicus [5] = species on record: Rattus norvegicus; experiment: Ratio of distribution of the [131I]-labeled compound at 5 min in rat lung over uptake in blood; settings: other tissue; in short: as §2
Rattus norvegicus [6] = species on record: Rattus norvegicus; experiment: Ratio of distribution of the [131I]-labeled compound at 30 min in rat kidney over uptake in blood; settings: other tissue, 0.5 h; in short: as §2
Rattus norvegicus [7] = species on record: Rattus norvegicus; experiment: Ratio of distribution of the [131I]-labeled compound at 30 min in rat liver over uptake in blood; settings: other tissue, 0.5 h; in short: as §2
Rattus norvegicus [8] = species on record: Rattus norvegicus; experiment: The distribution of the 131 I-labeled compound at 5 min was evaluated in rat brain as Percent of injected dose per gram in the organ; settings: in vivo; in short: as §1
Rattus norvegicus [9] = species on record: Rattus norvegicus; experiment: The distribution of the 131 I-labeled compound at 30 min was evaluated in rat heart as Percent of injected dose per gram in the organ; settings: in vivo, 0.5 h; in short: as §1
Rattus norvegicus [10] = species on record: Rattus norvegicus; experiment: Ratio of distribution of the [131I]-labeled compound at 30 min in rat brain over uptake in blood; settings: 0.5 h; in short: as §2
Rattus norvegicus [11] = species on record: Rattus norvegicus; experiment: The distribution of the 131 I-labeled compound at 5 min was evaluated in rat brain as Percent of injected dose in the total organ; settings: in vivo; in short: as §1
Rattus norvegicus [12] = species on record: Rattus norvegicus; experiment: The distribution of the 131 I-labeled compound at 30 min was evaluated in rat liver as Percent of injected dose per gram in the organ; settings: in vivo, 0.5 h; in short: as §1
Rattus norvegicus [13] = species on record: Rattus norvegicus; experiment: The distribution of the 131 I-labeled compound at 30 min was evaluated in rat heart as Percent of injected dose in the total organ; settings: in vivo, 0.5 h; in short: as §1
Rattus norvegicus [14] = species on record: Rattus norvegicus; experiment: The distribution of the 131 I-labeled compound at 5 min was evaluated in rat kidney as Percent of injected dose per gram in the organ; settings: in vivo; in short: as §1
Rattus norvegicus [15] = species on record: Rattus norvegicus; experiment: The distribution of the 131 I-labeled compound at 5 min was evaluated in rat heart as Percent of injected dose per gram in the organ; settings: in vivo; in short: as §1
Rattus norvegicus [16] = species on record: Rattus norvegicus; experiment: The distribution of the 131 I-labeled compound at 5 min was evaluated in rat lung as Percent of injected dose per gram in the organ; settings: in vivo; in short: as §1
Rattus norvegicus [17] = species on record: Rattus norvegicus; experiment: Ratio of distribution of the [131I]-labeled compound at 5 min in rat heart over uptake in blood; settings: other tissue; in short: as §2
Rattus norvegicus [18] = species on record: Rattus norvegicus; experiment: The distribution of the 131 I-labeled compound at 30 min was evaluated in rat kidney as Percent of injected dose in the total organ; settings: in vivo, 0.5 h; in short: as §1
Rattus norvegicus [19] = species on record: Rattus norvegicus; experiment: Ratio of distribution of the [131I]-labeled compound at 5 min in rat liver over uptake in blood; settings: other tissue; in short: as §2
Rattus norvegicus [20] = species on record: Rattus norvegicus; experiment: The distribution of the 131 I-labeled compound at 30 min was evaluated in rat kidney as Percent of injected dose per gram in the organ; settings: in vivo, 0.5 h; in short: as §1
Rattus norvegicus [21] = species on record: Rattus norvegicus; experiment: The distribution of the 131 I-labeled compound at 30 min was evaluated in rat lung as Percent of injected dose per gram in the organ; settings: in vivo, 0.5 h; in short: as §1
Rattus norvegicus [22] = species on record: Rattus norvegicus; experiment: Ratio of distribution of the [131I]-labeled compound at 5 min in rat brain over uptake in blood; in short: as §2
Rattus norvegicus [23] = species on record: Rattus norvegicus; experiment: The distribution of the 131 I-labeled compound at 5 min was evaluated in rat liver as Percent of injected dose per gram in the organ; settings: in vivo; in short: as §1
Rattus norvegicus [24] = species on record: Rattus norvegicus; experiment: The distribution of the 131 I-labeled compound at 30 min was evaluated in rat brain as Percent of injected dose in the total organ; settings: in vivo, 0.5 h; in short: as §1
Rattus norvegicus [25] = species on record: Rattus norvegicus; experiment: The distribution of the 131 I-labeled compound at 30 min was evaluated in rat brain as Percent of injected dose per gram in the organ; settings: in vivo, 0.5 h; in short: as §1
Rattus norvegicus [26] = species on record: Rattus norvegicus; experiment: Ratio of distribution of the [131I]-labeled compound at 30 min in rat heart over uptake in blood; settings: other tissue, 0.5 h; in short: as §2
Rattus norvegicus [27] = species on record: Rattus norvegicus; experiment: The distribution of the 131 I-labeled compound at 30 min was evaluated in rat blood as Percent of injected dose per gram in the organ; settings: in vivo, 0.5 h; in short: as §1
Rattus norvegicus [28] = species on record: Rattus norvegicus; experiment: The distribution of the 131 I-labeled compound at 30 min was evaluated in rat liver as Percent of injected dose in the total organ; settings: in vivo, 0.5 h; in short: as §1
Rattus norvegicus [29] = species on record: Rattus norvegicus; experiment: The distribution of the 131 I-labeled compound at 5 min was evaluated in rat liver as Percent of injected dose in the total organ; settings: in vivo; in short: as §1
Rattus norvegicus [30] = species on record: Rattus norvegicus; experiment: Ratio of distribution of the [131I]-labeled compound at 5 min in rat kidney over uptake in blood; settings: other tissue; in short: as §2

SMILES | Dose (Rattus norvegicus [1]) [%] | Dose (Rattus norvegicus [2]) [%] | Dose (Rattus norvegicus [3]) [%] | Ratio (Rattus norvegicus [4]) | Ratio (Rattus norvegicus [5]) | Ratio (Rattus norvegicus [6]) | Ratio (Rattus norvegicus [7]) | Dose (Rattus norvegicus [8]) [%] | Dose (Rattus norvegicus [9]) [%] | Ratio (Rattus norvegicus [10]) | Dose (Rattus norvegicus [11]) [%] | Dose (Rattus norvegicus [12]) [%] | Dose (Rattus norvegicus [13]) [%] | Dose (Rattus norvegicus [14]) [%] | Dose (Rattus norvegicus [15]) [%] | Dose (Rattus norvegicus [16]) [%] | Ratio (Rattus norvegicus [17]) | Dose (Rattus norvegicus [18]) [%] | Ratio (Rattus norvegicus [19]) | Dose (Rattus norvegicus [20]) [%] | other results
COc1cc(CC(C)NN)c(OC)cc1I (stereo not given) | 0.36 | 2.2 | 0.4 | 1.5 | 2.4 | 4.5 | 1.7 | 0.37 | 1.2 | 0.5 | 0.72 | 0.29 | 0.15 | 1.2 | 0.46 | 0.87 | 1.9 | 1.5 | 3.6 | 0.77 | Dose (Rattus norvegicus [21]): 0.26%; Ratio (Rattus norvegicus [22]): 1; Dose (Rattus norvegicus [23]): 1.3%; Dose (Rattus norvegicus [24]): 0.14%; Dose (Rattus norvegicus [25]): 0.08%; Ratio (Rattus norvegicus [26]): 7.1; Dose (Rattus norvegicus [27]): 0.17%; Dose (Rattus norvegicus [28]): 5%; Dose (Rattus norvegicus [29]): 12%; Ratio (Rattus norvegicus [30]): 3.3
COc1cc(CC(C)NCCCN(C)C)c(OC)cc1I (stereo not given) | 0.11 | 57 | 1.9 | 77 | 34 | 29 | 7.8 | 0.03 | 1.5 | 0.3 | 0.05 | 0.55 | 1.6 | 2 | 1.8 | 3.8 | 17 | 5.7 | 6 | 2 | Dose (Rattus norvegicus [21]): 5.4%; Ratio (Rattus norvegicus [22]): 0.3; Dose (Rattus norvegicus [23]): 0.66%; Dose (Rattus norvegicus [24]): 0.04%; Dose (Rattus norvegicus [25]): 0.02%; Ratio (Rattus norvegicus [26]): 21; Dose (Rattus norvegicus [27]): 0.07%; Dose (Rattus norvegicus [28]): 7.7%; Dose (Rattus norvegicus [29]): 11%; Ratio (Rattus norvegicus [30]): 16
